Experimental data from ChEMBL document CHEMBL2146377, “Rational design of 4-aryl-1,2,3-triazoles for indoleamine 2,3-dioxygenase 1 inhibition” (J Med Chem, 2012).
Calls of active or inactive are those of the source. The rule behind the calls is not given here.

Tests used:
[1] = biological target: T1, Indoleamine 2,3-dioxygenase 1 (Homo sapiens, UniProt P14902); assay: Inhibition of human recombinant N-terminal His-tagged IDO1 (Ala2 to Gly403) overexpressed in Escherichia coli BL21 at pH 6.5 after 60 mins by HPLC analysis
Target sequence in this assay (P14902 whole entry): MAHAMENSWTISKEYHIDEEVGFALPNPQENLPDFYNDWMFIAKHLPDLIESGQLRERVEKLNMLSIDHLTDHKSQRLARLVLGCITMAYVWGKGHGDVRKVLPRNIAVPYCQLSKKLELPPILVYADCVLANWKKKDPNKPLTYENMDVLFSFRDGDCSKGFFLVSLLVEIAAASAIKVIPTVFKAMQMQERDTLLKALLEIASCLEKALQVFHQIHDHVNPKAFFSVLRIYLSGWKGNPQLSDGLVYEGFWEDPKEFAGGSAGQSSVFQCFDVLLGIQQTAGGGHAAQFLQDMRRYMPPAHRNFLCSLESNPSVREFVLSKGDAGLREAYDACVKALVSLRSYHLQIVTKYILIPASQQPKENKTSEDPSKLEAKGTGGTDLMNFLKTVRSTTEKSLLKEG

[2] = biological target: Indoleamine 2,3-dioxygenase 1 (Mus musculus, UniProt P28776); assay: Inhibition of mouse IDO1 in P815 clone 6 cells by HPLC analysis; type: cell-based
Summary of the method: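 Murine mastocytoma P815 stably transfected cells were used: P815-mIDO1 clone 6 for mouse IDO1 and P815B-hIDO1 clone 6 for human IDO1. Cells with inhibitor were incubated at 37 °C until under 50% of tryptophan was consumed, as tracked in control wells by pDMAB absorbance at 480 nm. Supernatant was TCA-precipitated, and tryptophan and kynurenine were quantified by C18 HPLC. Values are the mean of ≥2 independent assays.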

[3] = biological target: T1, Indoleamine 2,3-dioxygenase 1; assay: Inhibition of human IDO1 transfected in mouse P815B clone-6 cells by HPLC analysis; type: cell-based
Target sequence in this assay (P14902 whole entry): as above

[4] = biological target: Tryptophan 2,3-dioxygenase (Mus musculus, UniProt P48776); assay: Inhibition of mouse TDO in P815 clone 12 cells by HPLC analysis; type: cell-based
[5] = biological target: Tryptophan 2,3-dioxygenase (Homo sapiens, UniProt P48775); assay: Inhibition of human TDO transfected in mouse P815B clone 19 cells by HPLC analysis; type: cell-based
[6] = tested on: HepG2; assay: Cytotoxicity against human HepG2 cells after 24 hrs by MTS-PMS assay; type: functional; details: HepG2, 24 h, read-out: LD50 (the source's name)
Summary of the method: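 Hep G2 cells (2 × 10⁴ per well) in IMDM with 10% FCS exposed to compound titrated 0.001–100 μM for 24 h at 37 °C; living cells counted by MTS/PMS assay; LD₅₀ reported as mean of at least two independent assays with standard deviation.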

[7] = biological target: T1, Indoleamine 2,3-dioxygenase 1; assay: Inhibition of human IDO1 transfected in HEK293 clone 6 cells by HPLC analysis; type: cell-based
Target sequence in this assay (P14902 whole entry, looked up): as the sequence (P14902 whole entry) above

[8] = biological target: T1, Indoleamine 2,3-dioxygenase 1; details: at 1 mM
Target sequence in this assay (P14902 whole entry, looked up): as the sequence (P14902 whole entry) above

[9] = physchem; details: pH 2

Sequence of Tryptophan 2,3-dioxygenase (Mus musculus, UniProt P48776) (P48776 whole entry): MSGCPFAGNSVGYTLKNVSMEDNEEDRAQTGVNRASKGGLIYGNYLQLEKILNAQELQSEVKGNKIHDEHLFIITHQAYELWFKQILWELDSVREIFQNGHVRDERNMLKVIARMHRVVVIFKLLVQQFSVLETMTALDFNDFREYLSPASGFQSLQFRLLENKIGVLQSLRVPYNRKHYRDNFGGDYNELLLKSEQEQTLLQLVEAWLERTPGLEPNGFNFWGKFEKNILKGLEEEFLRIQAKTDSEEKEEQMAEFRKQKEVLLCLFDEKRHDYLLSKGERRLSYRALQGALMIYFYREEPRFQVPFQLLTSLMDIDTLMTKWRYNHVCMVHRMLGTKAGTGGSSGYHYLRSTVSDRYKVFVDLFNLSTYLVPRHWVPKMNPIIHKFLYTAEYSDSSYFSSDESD
Sequence of Indoleamine 2,3-dioxygenase 1 (Mus musculus, UniProt P28776) (P28776 whole entry): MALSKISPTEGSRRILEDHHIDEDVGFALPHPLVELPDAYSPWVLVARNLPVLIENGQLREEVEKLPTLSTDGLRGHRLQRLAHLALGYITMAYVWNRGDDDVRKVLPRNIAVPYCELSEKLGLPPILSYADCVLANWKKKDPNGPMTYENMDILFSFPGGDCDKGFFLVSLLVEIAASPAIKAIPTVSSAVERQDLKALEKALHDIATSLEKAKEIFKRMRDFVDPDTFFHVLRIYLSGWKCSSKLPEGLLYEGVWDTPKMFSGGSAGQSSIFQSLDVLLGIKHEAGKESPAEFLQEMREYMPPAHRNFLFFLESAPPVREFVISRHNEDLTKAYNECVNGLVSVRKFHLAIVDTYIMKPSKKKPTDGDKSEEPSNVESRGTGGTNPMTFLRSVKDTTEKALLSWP
Sequence of Tryptophan 2,3-dioxygenase (Homo sapiens, UniProt P48775) (P48775 whole entry): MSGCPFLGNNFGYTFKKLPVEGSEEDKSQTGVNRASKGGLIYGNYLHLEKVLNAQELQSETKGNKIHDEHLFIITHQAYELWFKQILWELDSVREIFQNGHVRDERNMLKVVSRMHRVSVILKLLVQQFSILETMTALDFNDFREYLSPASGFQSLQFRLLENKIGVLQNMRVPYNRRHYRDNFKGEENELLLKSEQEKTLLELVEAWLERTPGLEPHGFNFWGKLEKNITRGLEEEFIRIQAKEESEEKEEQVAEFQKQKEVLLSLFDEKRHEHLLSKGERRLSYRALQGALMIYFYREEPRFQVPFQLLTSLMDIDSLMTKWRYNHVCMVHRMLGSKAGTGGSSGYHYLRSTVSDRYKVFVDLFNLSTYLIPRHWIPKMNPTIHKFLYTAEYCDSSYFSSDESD

Question: With `Oc1ccccc1-c1c[nH]nn1` as the compound, how does the IC50 [1] read?
Answer: 15 µM

Question: What about the IC50 [2] of the same compound?
Answer: 0.022 µM

Question: What about the IC50 [3] of the same compound?
Answer: 1.7 µM

Question: And the IC50 [4]?
Answer: > 100 µM

Question: What about the IC50 [5] of the same compound?
Answer: > 100 µM

Question: What about the CC50 [6] of the same compound?
Answer: > 100 µM

Question: What about the inhibition [7] of the same compound?
Answer: Active

Question: What does the source list for `Nc1nonc1C(=NO)Nc1ccc(F)c(Cl)c1`?
Answer: IC50 [4]: 60 µM; IC50 [5]: 70 µM

Question: With `N#Cc1cccc(-c2c[nH]nn2)c1` as the compound, how does the IC50 [1] read?
Answer: 2.8 µM

Question: What about the IC50 [2] of the same compound?
Answer: 0.029 µM

Question: What about the IC50 [3] of the same compound?
Answer: 2.9 µM

Question: And the IC50 [4]?
Answer: > 100 µM

Question: And the IC50 [5]?
Answer: > 100 µM

Question: What about the CC50 [6] of the same compound?
Answer: > 100 µM

Question: What about the inhibition [7] of the same compound?
Answer: Active

Question: With `c1cc(-c2ccncc2)ccn1` as the compound, how does the inhibition [8] read?
Answer: inactive

Question: With `Cc1ccc(-c2c[nH]nn2)cc1` as the compound, how does the IC50 [1] read?
Answer: 1000 µM

Question: Which inhibition [8] does the source give for `c1ccc(SCc2c[nH]nn2)cc1` here?
Answer: inactive

Question: With `c1ccc(Cn2cc(-c3ccccc3)nn2)cc1` as the compound, how does the inhibition [8] read?
Answer: inactive

Question: Which IC50 [1] does the source give for `c1cncc(-c2c[nH]nn2)c1` here?
Answer: 1000 µM

Question: What about the pKa [9] of the same compound?
Answer: 8.14

Question: For `Fc1ccccc1-c1c[nH]nn1`, which IC50 [1] is on record?
Answer: 80 µM

Question: What about the IC50 [2] of the same compound?
Answer: 0.63 µM

Question: And the IC50 [3]?
Answer: 70 µM

Question: And the IC50 [4]?
Answer: > 100 µM

Question: And the IC50 [5]?
Answer: > 100 µM

Question: And the CC50 [6]?
Answer: > 100 µM

Question: And the inhibition [7]?
Answer: Active

Question: What does the source list for `Oc1cccc(-c2c[nH]nn2)c1`?
Answer: IC50 [1]: 310 µM; IC50 [2]: 1.3 µM; IC50 [3]: > 100 µM; IC50 [4]: > 100 µM; IC50 [5]: > 100 µM; CC50 [6]: > 100 µM; inhibition [7]: Active

Question: Which inhibition [8] does the source give for `c1ccc(-c2ccncn2)cc1` here?
Answer: inactive

Question: With `Cc1c(Cl)cccc1-c1c[nH]nn1` as the compound, how does the IC50 [1] read?
Answer: 72 µM

Question: Which results are given for `Fc1ccc(-c2cnn[nH]2)cc1`?
Answer: CC50 [6]: > 100 µM; inhibition [7]: Active

Question: With `Fc1ccc(-c2cnnn2-c2ccccc2)cc1` as the compound, how does the inhibition [8] read?
Answer: inactive

Question: Which IC50 [1] does the source give for `Cc1ccc(N)cc1-c1c[nH]nn1` here?
Answer: 3200 µM

Question: With `CCn1nncc1-c1ccccc1` as the compound, how does the inhibition [8] read?
Answer: inactive

Question: For `c1ccc(-c2nnn[nH]2)cc1`, which inhibition [8] is on record?
Answer: inactive

Question: What about the pKa [9] of the same compound?
Answer: 4.53

Question: Which inhibition [8] does the source give for `COc1ccccc1-c1cnnn1-c1ccccc1` here?
Answer: inactive

Question: With `FC(F)(F)c1ccc(-c2c[nH]nn2)cc1` as the compound, how does the IC50 [1] read?
Answer: 2300 µM

Question: With `c1ccc2[nH]nnc2c1` as the compound, how does the inhibition [8] read?
Answer: inactive

Question: Which IC50 [1] does the source give for `O=[N+]([O-])c1cccc(-c2c[nH]nn2)c1` here?
Answer: 15 µM

Question: What about the IC50 [2] of the same compound?
Answer: 0.11 µM

Question: And the IC50 [3]?
Answer: 24 µM

Question: What about the IC50 [4] of the same compound?
Answer: > 100 µM

Question: And the IC50 [5]?
Answer: > 100 µM

Question: And the CC50 [6]?
Answer: > 100 µM

Question: What about the inhibition [7] of the same compound?
Answer: Active

Question: With `CNc1ccccc1-c1c[nH]nn1` as the compound, how does the IC50 [1] read?
Answer: 1800 µM

Question: With `C1=C(c2c[nH]nn2)CCCC1` as the compound, how does the inhibition [8] read?
Answer: inactive

Question: For `Cc1ccc2[nH]nnc2c1`, which inhibition [8] is on record?
Answer: inactive

Question: Which IC50 [1] does the source give for `Clc1cc(-c2c[nH]nn2)ccn1` here?
Answer: 2.8 µM

Question: What about the IC50 [2] of the same compound?
Answer: 0.06 µM

Question: And the IC50 [3]?
Answer: 3.5 µM

Question: What about the IC50 [4] of the same compound?
Answer: > 100 µM

Question: What about the IC50 [5] of the same compound?
Answer: > 100 µM

Question: And the CC50 [6]?
Answer: > 100 µM

Question: What about the inhibition [7] of the same compound?
Answer: Active

Question: What about the pKa [9] of the same compound?
Answer: 7.6

Question: What does the source list for `CCc1ccccc1-c1c[nH]nn1`?
Answer: IC50 [1]: 230 µM; IC50 [2]: 13 µM; IC50 [3]: > 100 µM; IC50 [4]: > 100 µM; IC50 [5]: > 100 µM; CC50 [6]: > 100 µM; inhibition [7]: Active

Question: Which results are given for `Cc1ccc(Cl)cc1-c1c[nH]nn1`?
Answer: IC50 [1]: 4.3 µM; IC50 [2]: 0.12 µM; IC50 [3]: 14 µM; IC50 [4]: > 100 µM; IC50 [5]: > 100 µM; CC50 [6]: > 100 µM; inhibition [7]: Active

Question: For `Clc1cccc(-c2cnnn2-c2ccccc2)c1`, which inhibition [8] is on record?
Answer: inactive

Question: For `Fc1cc(-c2c[nH]nn2)ccn1`, which IC50 [1] is on record?
Answer: 7.4 µM

Question: What about the IC50 [2] of the same compound?
Answer: 0.12 µM

Question: And the IC50 [3]?
Answer: 7 µM

Question: What about the IC50 [4] of the same compound?
Answer: > 100 µM

Question: And the IC50 [5]?
Answer: > 100 µM

Question: What about the CC50 [6] of the same compound?
Answer: > 100 µM

Question: And the inhibition [7]?
Answer: Active

Question: What about the pKa [9] of the same compound?
Answer: 7.59

Question: With `CCn1cc(-c2ccccc2)nn1` as the compound, how does the inhibition [8] read?
Answer: inactive

Question: Which inhibition [8] does the source give for `Oc1ccccc1-c1ccno1` here?
Answer: inactive

Question: Which pKa [9] does the source give for `c1nnn[nH]1` [TETRAZOLE] here?
Answer: 4.79

Question: What does the source list for `Nc1cccc(-c2c[nH]nn2)c1`?
Answer: IC50 [1]: 1500 µM; IC50 [2]: 4 µM; IC50 [3]: > 100 µM; IC50 [4]: > 100 µM; IC50 [5]: > 100 µM; CC50 [6]: > 100 µM; inhibition [7]: Active

Question: Which results are given for `FC(F)(F)c1cc(-c2c[nH]nn2)ccn1`?
Answer: IC50 [1]: 15 µM; IC50 [2]: 0.34 µM; IC50 [3]: 56 µM; IC50 [4]: > 100 µM; IC50 [5]: > 100 µM; CC50 [6]: > 100 µM; inhibition [7]: Active

Question: For `O=C(O)CCc1ccccc1-c1c[nH]nn1`, which inhibition [8] is on record?
Answer: inactive

Question: With `Brc1ccccc1-c1cnn[nH]1` as the compound, how does the CC50 [6] read?
Answer: > 100 µM

Question: What about the inhibition [7] of the same compound?
Answer: Active

Question: For `Cc1[nH]nnc1-c1ccccc1`, which inhibition [8] is on record?
Answer: inactive

Question: And the pKa [9]?
Answer: 9.11
